Experimental data taken from ChEMBL document CHEMBL1932934, “Cyclosulfamide-based derivatives as inhibitors of noroviruses” (Eur J Med Chem, 2012).

Tests used:
[1] = Cytotoxicity against human HG23 cells after 48 hrs; type: cell-based; conditions: read-out: TD50
Summary of the method: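 Cytotoxicity in Norwalk virus replicon-harboring HG23 cells exposed to compound for 48 hr, measured with a commercial cell cytotoxicity assay kit. The median toxic dose (TD50) was calculated from the readout.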

Norovirus = assay: Antiviral activity against Norovirus infected in human HG23 cells assessed as inhibition of viral replication after 24 hrs by quantitative RT-PCR analysis; type: functional; conditions: HG23, 24 h, read-out: ED50 (the source's name)
[2] = Therapeutic index, ratio of TD50 for human HG23 cells to ED50 for Norovirus infected in human HG23 cells; type: cell-based; conditions: read-out: Ratio TD50/ED50
Summary of the method: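 Index computed as TD50 divided by ED50, both in NV replicon-harboring HG23 cells. TD50 came from a cytotoxicity assay kit after 48 hr of treatment.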

| SMILES | CC50 at 48 h [1] | EC50 (Norovirus) | selectivity ratio [2] |
| --- | --- | --- | --- |
| O=S1(=O)N(CCN2CCCCC2)CCN1Cc1cccc(Oc2ccccc2)c1 | 12.3 µM | 4.7 µM | – |
| O=S1(=O)N(CCN2CCN(Cc3cccc(Oc4ccccc4)c3)S2(=O)=O)CCN1Cc1cccc(Oc2ccccc2)c1 | 8.5 µM | 1.5 µM | – |
| O=S1(=O)N(CCN2CCN(CCN3CCN(Cc4cccc(Oc5ccccc5)c4)S3(=O)=O)CC2)CCN1Cc1cccc(Oc2ccccc2)c1 | 5.1 µM | 0.4 µM | – |
| O=S1(=O)N(CCN2CCN(Cc3ccccc3)CC2)CCN1Cc1cccc(Oc2ccccc2)c1 | 11.4 µM | 4.1 µM | < 10 |
| O=S1(=O)N(CCN2CCNCC2)CCN1Cc1cccc(Oc2ccccc2)c1 | 14.6 µM | 5.3 µM | < 10 |
| O=S1(=O)N(CCN2CCOCC2)CCN1Cc1cccc(Oc2ccccc2)c1 | 95.4 µM | 5.2 µM | – |
| COC(=O)C1CCN(CCN2CCN(Cc3cccc(Oc4ccccc4)c3)S2(=O)=O)CC1 | 180 µM | 5.5 µM | – |
| O=C(O)C1CCN(CCN2CCN(Cc3cccc(Oc4ccccc4)c3)S2(=O)=O)CC1 | 210 µM | 9.1 µM | – |
| CCOC(=O)N1CCN(CCN2CCN(Cc3cccc(Oc4ccccc4)c3)S2(=O)=O)CC1 | 13.5 µM | 5.8 µM | < 10 |
| O=C(c1ccc(Cl)cc1)N1CCN(CCN2CCN(Cc3cccc(Oc4ccccc4)c3)S2(=O)=O)CC1 | 35.3 µM | 7.4 µM | < 10 |
| O=C(c1ccc(F)cc1)N1CCN(CCN2CCN(Cc3cccc(Oc4ccccc4)c3)S2(=O)=O)CC1 | 80.8 µM | 9.7 µM | < 10 |
| O=C(c1cccc(Oc2ccccc2)c1)N1CCN(CCN2CCN(Cc3cccc(Oc4ccccc4)c3)S2(=O)=O)CC1 | 32.9 µM | 6.2 µM | < 10 |
| O=S(=O)(Cc1ccccc1)N1CCN(CCN2CCN(Cc3cccc(Oc4ccccc4)c3)S2(=O)=O)CC1 | 9.3 µM | 5.3 µM | < 10 |
| CS(=O)(=O)N1CCN(CCN2CCN(Cc3cccc(Oc4ccccc4)c3)S2(=O)=O)CC1 | 12.2 µM | 3.2 µM | < 10 |
| CCCCS(=O)(=O)N1CCN(CCN2CCN(Cc3cccc(Oc4ccccc4)c3)S2(=O)=O)CC1 | 11.1 µM | 3.4 µM | < 10 |
| COC(=O)C1CCN(C(=O)CN2CCN(Cc3cccc(Oc4ccccc4)c3)S2(=O)=O)CC1 | 156 µM | 4.2 µM | 39 |
| O=C(O)C1CCN(C(=O)CN2CCN(Cc3cccc(Oc4ccccc4)c3)S2(=O)=O)CC1 | 80.5 µM | > 10 µM | – |
| CCN1CCN(C(=O)CN2CCN(Cc3cccc(Oc4ccccc4)c3)S2(=O)=O)CC1 | 120 µM | 5.5 µM | 24 |
